Test results reported in ChEMBL document CHEMBL1130275, “Novel N-substituted 3 alpha-[bis(4'-fluorophenyl)methoxy]tropane analogues: selective ligands for the dopamine transporter” (J Med Chem, 1997).

Experiments:
[1] = target: T1, Sodium-dependent noradrenaline transporter (Homo sapiens, UniProt P23975); assay: (§1) Compound was evaluated for binding to Norepinephrine Transporter (NET) using [3H]desmethylimipramine as radioligand
Method in brief: (§2)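 Binding data supplied by an outside contract lab using published methods. SERT: [3H]citalopram, 0.7 nM final. NET: [3H]desmethylimipramine, 3.0 nM final.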

[2] = target: Sodium-dependent serotonin transporter (Rattus norvegicus, UniProt P31652); assay: (§3) Compound is evaluated for binding to Serotonin transporter using [3H]citalopram as radioligand in rat brain; assay type: tissue-based; method in brief: as §2
[3] = target: T2, Sodium-dependent dopamine transporter (Rattus norvegicus, UniProt P23977); assay: In vitro inhibition of dopamine uptake in rat tissue, was determined using [3H]DAU as radioligand
Method in brief: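 Rat caudate putamen slices (225 μm, cross-chopped) in oxygenated Krebs-HEPES at 37 °C. Stopped with ice-cold buffer and filtration. Accumulated label extracted with methanol/HCl and counted; filter blank subtracted. IC50 taken from the linear portion of the concentration–response curve by regression.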

[4] = target: T3, Muscarinic acetylcholine receptor M1 (Rattus norvegicus, UniProt P08482); assay: Binding affinity against Muscarinic acetylcholine receptor M1 sites of rat
T3 sequence (P08482 whole entry): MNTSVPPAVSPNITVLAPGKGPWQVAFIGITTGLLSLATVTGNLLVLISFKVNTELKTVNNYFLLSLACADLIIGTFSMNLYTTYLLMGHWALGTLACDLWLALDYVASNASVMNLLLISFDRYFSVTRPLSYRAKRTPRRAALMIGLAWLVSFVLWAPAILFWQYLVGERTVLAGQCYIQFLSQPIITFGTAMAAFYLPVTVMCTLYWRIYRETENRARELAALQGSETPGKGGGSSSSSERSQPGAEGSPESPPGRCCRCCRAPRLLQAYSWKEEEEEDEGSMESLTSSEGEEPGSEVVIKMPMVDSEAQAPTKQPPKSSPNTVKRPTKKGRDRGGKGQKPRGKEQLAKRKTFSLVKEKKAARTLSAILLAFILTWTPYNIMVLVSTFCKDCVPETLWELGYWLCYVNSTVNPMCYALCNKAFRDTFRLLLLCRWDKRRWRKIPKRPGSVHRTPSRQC
Method in brief: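 Whole rat brain minus cerebellum, membranes made by two-step centrifugation and resuspended in 10 mM Tris pH 7.4. Assay buffer is 10 mM Tris-HCl with 5 mM MgCl2. Membrane is preincubated 5 min with the compound, then [3H]pirenzepine 3 nM final is added for 1 h at 37 °C. Filtration through PEI-soaked GF/B. Compounds run at 0.01 nM–100 μM, ≥3 independent experiments in triplicate.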

[5] = target: T2, Sodium-dependent dopamine transporter; assay: Displacement of [3H]WIN-35 428 from the dopamine transporter in rat caudate putamen.; assay type: tissue-based
Method in brief: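 Rat caudate putamen membranes washed in Krebs-HEPES pH 7.4, 0.5% w/v final. Filtration through BSA-soaked GF/B. Compounds run at 0.01 nM–100 μM, three experiments in triplicate. Ki derived by LIGAND nonlinear fitting of two-site binding.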

[6] = target: T1, Sodium-dependent noradrenaline transporter; assay: as §1; conditions: concentration not given here; method in brief: as §2
[7] = target: Sodium-dependent serotonin transporter (Rattus norvegicus) (UniProt P31652); assay: as §3; assay type: tissue-based; conditions: concentration not given here; method in brief: as §2
[8] = target: T1, Sodium-dependent noradrenaline transporter; assay: Compound was evaluated for binding to Norepinephrine Transporter (NET).; method in brief: as §2
[9] = target: Sodium-dependent dopamine transporter (Rattus norvegicus) (UniProt P23977); assay: Inhibition of binding of [3H]WIN-35 428 to dopamine transporter (in rat caudate putamen) by 10 uM of compound.; assay type: tissue-based
Chain of Sodium-dependent dopamine transporter (Rattus norvegicus) (P23977 whole entry): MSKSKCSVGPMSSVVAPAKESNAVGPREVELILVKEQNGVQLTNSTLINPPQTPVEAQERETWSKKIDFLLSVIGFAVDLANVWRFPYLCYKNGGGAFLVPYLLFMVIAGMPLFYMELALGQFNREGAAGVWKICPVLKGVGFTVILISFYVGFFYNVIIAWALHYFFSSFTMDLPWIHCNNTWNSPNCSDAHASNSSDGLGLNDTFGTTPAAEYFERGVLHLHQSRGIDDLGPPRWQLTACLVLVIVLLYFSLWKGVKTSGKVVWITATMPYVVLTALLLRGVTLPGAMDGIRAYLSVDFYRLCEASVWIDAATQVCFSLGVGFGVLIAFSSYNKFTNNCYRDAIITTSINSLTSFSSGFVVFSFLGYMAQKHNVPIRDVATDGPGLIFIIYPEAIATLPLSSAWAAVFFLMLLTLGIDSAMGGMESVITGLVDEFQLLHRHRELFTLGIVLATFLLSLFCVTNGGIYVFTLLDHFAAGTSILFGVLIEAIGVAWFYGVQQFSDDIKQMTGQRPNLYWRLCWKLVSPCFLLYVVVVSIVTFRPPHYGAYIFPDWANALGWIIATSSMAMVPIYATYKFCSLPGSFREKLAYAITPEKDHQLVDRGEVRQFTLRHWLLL

T1 sequence (P23975 whole entry): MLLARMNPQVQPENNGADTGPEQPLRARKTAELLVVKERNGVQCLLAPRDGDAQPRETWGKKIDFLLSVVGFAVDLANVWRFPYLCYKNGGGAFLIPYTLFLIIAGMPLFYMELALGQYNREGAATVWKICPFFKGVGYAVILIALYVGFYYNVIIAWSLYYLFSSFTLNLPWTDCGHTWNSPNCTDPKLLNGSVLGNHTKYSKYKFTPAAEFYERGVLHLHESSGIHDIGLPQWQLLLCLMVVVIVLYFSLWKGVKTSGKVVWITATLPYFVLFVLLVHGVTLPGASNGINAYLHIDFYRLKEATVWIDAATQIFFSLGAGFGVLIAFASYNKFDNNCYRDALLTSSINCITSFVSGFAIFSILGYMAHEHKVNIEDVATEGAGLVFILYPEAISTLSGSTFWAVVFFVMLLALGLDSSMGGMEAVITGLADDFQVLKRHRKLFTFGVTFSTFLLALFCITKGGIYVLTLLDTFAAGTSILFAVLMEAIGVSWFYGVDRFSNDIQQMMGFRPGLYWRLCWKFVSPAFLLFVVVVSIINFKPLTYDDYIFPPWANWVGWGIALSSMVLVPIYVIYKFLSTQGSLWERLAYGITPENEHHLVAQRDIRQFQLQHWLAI
T2 sequence (P23977 whole entry): as the sequence (P23977 whole entry) above
Chain of Sodium-dependent serotonin transporter (P31652 whole entry): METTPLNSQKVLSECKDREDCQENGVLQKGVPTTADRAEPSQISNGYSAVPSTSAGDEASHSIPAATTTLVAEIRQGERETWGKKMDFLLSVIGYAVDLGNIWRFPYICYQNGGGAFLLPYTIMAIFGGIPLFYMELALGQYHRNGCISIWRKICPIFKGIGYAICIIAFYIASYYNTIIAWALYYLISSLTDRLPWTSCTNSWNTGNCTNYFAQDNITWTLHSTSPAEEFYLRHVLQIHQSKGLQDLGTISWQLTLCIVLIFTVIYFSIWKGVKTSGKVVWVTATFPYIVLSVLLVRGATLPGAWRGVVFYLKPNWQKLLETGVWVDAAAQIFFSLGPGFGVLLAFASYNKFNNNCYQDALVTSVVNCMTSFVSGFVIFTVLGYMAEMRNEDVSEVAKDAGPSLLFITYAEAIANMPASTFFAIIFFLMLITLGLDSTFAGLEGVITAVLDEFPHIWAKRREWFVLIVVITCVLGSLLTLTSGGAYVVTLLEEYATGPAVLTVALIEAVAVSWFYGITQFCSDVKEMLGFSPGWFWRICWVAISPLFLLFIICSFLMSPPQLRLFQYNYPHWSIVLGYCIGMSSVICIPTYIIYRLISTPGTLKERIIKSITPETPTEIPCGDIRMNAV
Chain of Sodium-dependent serotonin transporter (Rattus norvegicus) (P31652 whole entry): as above

Q: `C=CCN1C2CCC1CC(OC(c1ccc(F)cc1)c1ccc(F)cc1)C2` (configuration not stated) was tested. Which Ki [1] did it give?
A: 5920 nM

Q: What about the Ki [2] of the same compound?
A: 1450 nM

Q: What about the IC50 [3] of the same compound?
A: 14 nM

Q: And the Ki [4]?
A: 126 nM

Q: What about the Ki [5] of the same compound?
A: 29.9 nM

Q: How did the Ki [1] turn out when `Fc1ccc(C(OC2CC3CCC(C2)N3CCCc2ccccc2)c2ccc(F)cc2)cc1` (configuration not stated) was run?
A: 3520 nM

Q: And the Ki [2]?
A: 375 nM

Q: What about the IC50 [3] of the same compound?
A: 230 nM

Q: And the Ki [4]?
A: 136 nM

Q: And the Ki [5]?
A: 41.9 nM

Q: For `CCCCN1C2CCC1CC(OC(c1ccc(F)cc1)c1ccc(F)cc1)C2` (configuration not stated), which Ki [1] is on record?
A: 1330 nM

Q: What about the Ki [2] of the same compound?
A: 1730 nM

Q: And the IC50 [3]?
A: 370 nM

Q: And the Ki [4]?
A: 251 nM

Q: What about the Ki [5] of the same compound?
A: 24.6 nM

Q: With `Fc1ccc(C(OCCN2C3CCC2CC(OC(c2ccc(F)cc2)c2ccc(F)cc2)C3)c2ccc(F)cc2)cc1` (configuration not stated) as the compound, how does the Ki [5] read?
A: 634 nM

Q: With `O=CN1C2CCC1CC(OC(c1ccc(F)cc1)c1ccc(F)cc1)C2` (configuration not stated) as the compound, how does the inhibition [6] read?
A: 29.4%

Q: What about the inhibition [7] of the same compound?
A: 1.6%

Q: What about the IC50 [3] of the same compound?
A: 5400 nM

Q: And the Ki [4]?
A: 12300 nM

Q: What about the Ki [5] of the same compound?
A: 2020 nM

Q: How did the Ki [1] turn out when `CN1C2CCC1CC(OC(c1ccc(F)cc1)c1ccc(F)cc1)C2` (configuration not stated) [DIFLUOROBENZTROPINE] was run?
A: > 8500 nM

Q: And the Ki [2]?
A: 2440 nM

Q: With `Fc1ccc(C(OC2CC3CCC(C2)N3)c2ccc(F)cc2)cc1` (configuration not stated) as the compound, how does the Ki [8] read?
A: > 8000 nM

Q: What about the Ki [2] of the same compound?
A: 2100 nM

Q: And the IC50 [3]?
A: 9.7 nM

Q: And the Ki [4]?
A: 156 nM

Q: What about the Ki [5] of the same compound?
A: 11.2 nM

Q: Which inhibition [6] does the source give for `CC(=O)N1C2CCC1CC(OC(c1ccc(F)cc1)c1ccc(F)cc1)C2` (configuration not stated) here?
A: 8.5%

Q: What about the inhibition [7] of the same compound?
A: 1.3%

Q: And the IC50 [3]?
A: 4600 nM

Q: And the Ki [5]?
A: 2340 nM

Q: How did the inhibition [6] turn out when `C[N+]1(C)[C@@H]2CC[C@H]1C[C@@H](OC(c1ccc(F)cc1)c1ccc(F)cc1)C2` was run?
A: 38%

Q: What about the inhibition [7] of the same compound?
A: 79%

Q: And the IC50 [3]?
A: 130 nM

Q: And the Ki [4]?
A: 29.1 nM

Q: What about the Ki [5] of the same compound?
A: 108 nM

Q: Which results are given for `Fc1ccc(C(OC2CC3CCC(C2)N3Cc2ccccc2)c2ccc(F)cc2)cc1` (configuration not stated)?
A: Ki [1]: 2080 nM; inhibition [7]: 74%; IC50 [3]: 290 nM; Ki [4]: 773 nM; Ki [5]: 82.2 nM

Q: Which inhibition [6] does the source give for `Fc1ccc(CN2C3CCC2CC(OC(c2ccc(F)cc2)c2ccc(F)cc2)C3)cc1` (configuration not stated) here?
A: 60%

Q: What about the IC50 [3] of the same compound?
A: 200 nM

Q: What about the Ki [4] of the same compound?
A: 611 nM

Q: What about the Ki [5] of the same compound?
A: 95.6 nM

Q: With `Fc1ccc(CCCN2C3CCC2CC(OC(c2ccc(F)cc2)c2ccc(F)cc2)C3)cc1` (configuration not stated) as the compound, how does the Ki [5] read?
A: 60.7 nM

Q: With `O=[N+]([O-])c1ccc(-c2ccc(COCCN3C4CCC3CC(OC(c3ccc(F)cc3)c3ccc(F)cc3)C4)cc2)cc1` (configuration not stated) as the compound, how does the Ki [5] read?
A: 57 nM

Q: With `Fc1ccc(C(OC2CC3CCC(C2)N3CC2CC2)c2ccc(F)cc2)cc1` (configuration not stated) as the compound, how does the Ki [1] read?
A: 4790 nM

Q: What about the Ki [2] of the same compound?
A: 1190 nM

Q: And the IC50 [3]?
A: 180 nM

Q: And the Ki [4]?
A: 136 nM

Q: What about the Ki [5] of the same compound?
A: 32.4 nM

Q: Which inhibition [9] does the source give for `CS(=O)(=O)N1C2CCC1CC(OC(c1ccc(F)cc1)c1ccc(F)cc1)C2` (configuration not stated) here?
A: 18%

Q: With `Cc1ccc(S(=O)(=O)N2C3CCC2CC(OC(c2ccc(F)cc2)c2ccc(F)cc2)C3)cc1` (configuration not stated) as the compound, how does the inhibition [9] read?
A: 0%

Q: Which IC50 [3] does the source give for `O=[N+]([O-])c1ccc(CCCCN2[C@@H]3CC[C@H]2C[C@@H](OC(c2ccc(F)cc2)c2ccc(F)cc2)C3)cc1` here?
A: 650 nM

Q: What about the Ki [5] of the same compound?
A: 20.2 nM
